These results are taken from ChEMBL document CHEMBL4354826, “Structure-Based Discovery of SD-36 as a Potent, Selective, and Efficacious PROTAC Degrader of STAT3 Protein” (J Med Chem, 2019).

Structures are written as SMILES. pIC50, pKi: −log10 of the molar value. Active and inactive are the calls of the source. The rule behind the calls is not given here.

Usually DC50 stands for the concentration at which degradation of the target reaches its halfway point. As a reminder, the pIC50 is −log10 of the IC50, conventionally taken in molar units. What is called pKi is the negative decadic logarithm of the Ki, by convention in mol/L.

Assay [1] addresses T1, Protein cereblon/Signal transducer and activator of transcription 3 (Homo sapiens, UniProt P40763+Q96SW2). In words: Protac activity at CRBN/STAT3 in human MOLM16 cells assessed as degradation of STAT3 incubated for 4 hrs by Western blot analysis. The assay is classed as cell-based. A digest of the protocol: (§1)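 Molm-16 cells treated 4 h with serially diluted compound. Lysates immunoblotted (SDS–PAGE, PVDF, 5% blocker/TBST, chemiluminescence) for total STAT3 and pSTAT3 Y705. DC50 taken as the concentration reducing total STAT3 by 50%.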
Target sequence in this assay (P40763 whole entry): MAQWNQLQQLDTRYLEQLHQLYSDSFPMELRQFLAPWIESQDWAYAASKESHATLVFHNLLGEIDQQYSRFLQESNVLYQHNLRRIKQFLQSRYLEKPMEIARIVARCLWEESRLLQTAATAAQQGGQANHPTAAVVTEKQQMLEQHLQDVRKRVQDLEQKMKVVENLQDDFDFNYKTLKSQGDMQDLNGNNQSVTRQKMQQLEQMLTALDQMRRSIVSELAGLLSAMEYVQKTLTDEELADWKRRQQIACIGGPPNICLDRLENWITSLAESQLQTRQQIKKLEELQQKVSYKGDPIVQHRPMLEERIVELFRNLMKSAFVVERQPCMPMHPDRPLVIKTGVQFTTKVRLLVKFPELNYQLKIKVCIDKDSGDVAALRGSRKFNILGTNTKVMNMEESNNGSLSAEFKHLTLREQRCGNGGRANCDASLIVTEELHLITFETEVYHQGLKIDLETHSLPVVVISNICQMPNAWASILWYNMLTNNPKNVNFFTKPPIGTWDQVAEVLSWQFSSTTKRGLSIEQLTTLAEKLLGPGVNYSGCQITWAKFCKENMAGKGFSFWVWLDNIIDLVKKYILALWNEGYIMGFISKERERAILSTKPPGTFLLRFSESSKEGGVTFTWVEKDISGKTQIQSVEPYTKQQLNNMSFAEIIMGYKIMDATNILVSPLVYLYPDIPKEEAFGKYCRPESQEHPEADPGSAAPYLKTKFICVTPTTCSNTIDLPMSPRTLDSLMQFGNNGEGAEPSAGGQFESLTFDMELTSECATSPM
Target sequence in this assay (Q96SW2 whole entry): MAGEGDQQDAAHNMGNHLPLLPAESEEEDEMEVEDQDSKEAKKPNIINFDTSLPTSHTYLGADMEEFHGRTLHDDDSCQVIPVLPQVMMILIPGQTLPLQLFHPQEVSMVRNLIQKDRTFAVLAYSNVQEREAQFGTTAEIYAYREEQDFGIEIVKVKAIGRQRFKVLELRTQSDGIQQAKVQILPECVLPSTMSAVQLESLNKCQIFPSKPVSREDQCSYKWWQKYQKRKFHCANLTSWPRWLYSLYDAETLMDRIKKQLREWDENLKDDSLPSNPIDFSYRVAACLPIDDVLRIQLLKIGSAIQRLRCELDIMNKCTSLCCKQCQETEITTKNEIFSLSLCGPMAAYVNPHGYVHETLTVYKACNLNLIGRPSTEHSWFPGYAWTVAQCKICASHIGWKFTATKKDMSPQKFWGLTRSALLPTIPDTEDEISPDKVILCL

A short description of assay [2]: Antiproliferative activity against human MOLM16 cells assessed as reduction in cell viability incubated for 4 days by cell-titer glo luminescent assay. It counts as functional, cell-based. The following applies: MOLM16, 96 h. Summed up: (§2)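 Viability assay: cells incubated with serially diluted compounds for 4 days, viability read by CellTiter-Glo luminescence; IC50 from concentration–response.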

Assay [3] addresses T1, Protein cereblon/Signal transducer and activator of transcription 3. Kind of assay: Protac activity at CRBN/STAT3 in human SUDHL1 cells assessed as degradation of STAT3 incubated for 16 hrs by Western blot analysis. It counts as cell-based.
Target sequence in this assay (P40763 whole entry): as the sequence (P40763 whole entry) above
Target sequence in this assay (Q96SW2 whole entry): as the sequence (Q96SW2 whole entry) above
The target is the same in assay [4]. In words: Protac activity at CRBN/STAT3 in human SUDHL1 cells assessed as degradation of phosphorylated STAT3 Y705 upto 5 uM incubated for 16 hrs by Western blot analysis. The assay is classed as cell-based. (A western blot detects proteins with antibodies after separation by electrophoresis.)
Target sequence in this assay (P40763 2-770 limits assumed): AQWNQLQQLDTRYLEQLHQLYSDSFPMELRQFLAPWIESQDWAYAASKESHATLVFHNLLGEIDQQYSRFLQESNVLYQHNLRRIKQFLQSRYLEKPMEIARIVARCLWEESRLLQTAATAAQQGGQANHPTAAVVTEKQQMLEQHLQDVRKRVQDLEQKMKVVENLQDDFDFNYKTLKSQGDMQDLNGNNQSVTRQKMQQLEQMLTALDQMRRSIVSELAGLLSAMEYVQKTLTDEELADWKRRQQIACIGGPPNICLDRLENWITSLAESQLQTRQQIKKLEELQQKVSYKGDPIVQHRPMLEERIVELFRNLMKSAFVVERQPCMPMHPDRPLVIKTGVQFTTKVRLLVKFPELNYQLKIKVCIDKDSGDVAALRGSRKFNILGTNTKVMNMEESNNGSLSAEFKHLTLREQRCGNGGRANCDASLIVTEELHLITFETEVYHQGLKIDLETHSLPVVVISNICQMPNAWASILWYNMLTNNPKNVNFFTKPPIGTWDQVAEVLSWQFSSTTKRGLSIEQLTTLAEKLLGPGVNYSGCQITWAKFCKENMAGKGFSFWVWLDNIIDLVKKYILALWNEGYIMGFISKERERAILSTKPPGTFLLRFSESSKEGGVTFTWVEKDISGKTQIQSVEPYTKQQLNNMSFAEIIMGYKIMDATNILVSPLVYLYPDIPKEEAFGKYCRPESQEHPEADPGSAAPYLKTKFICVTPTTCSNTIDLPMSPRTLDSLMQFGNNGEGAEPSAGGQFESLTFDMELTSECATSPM
Target sequence in this assay (Q96SW2 whole entry partner): as the sequence (Q96SW2 whole entry) above
For assay [5], the system named is SU-DHL-1. Kind of assay: Antiproliferative activity against human SUDHL1 cells assessed as reduction in cell viability incubated for 4 days by cell-titer glo luminescent assay. The following applies: SU-DHL-1, 96 h. The assay is classed as functional, cell-based. Summed up: as §2
In assay [6] the target is T1, Protein cereblon/Signal transducer and activator of transcription 3. In words: Protac activity at CRBN/STAT3 in human SUDHL1 cells assessed as degradation of STAT3 upto 5 uM incubated for 16 hrs by Western blot analysis. It counts as cell-based.
Target sequence in this assay (P40763 2-770 limits assumed): as the sequence (P40763 2-770 limits assumed) above
Target sequence in this assay (Q96SW2 whole entry partner): as the sequence (Q96SW2 whole entry) above
Assay [7] has the same target. In words: Protac activity at CRBN/STAT3 in human MOLM16 cells assessed as degradation of phosphorylated STAT3 Y705 upto 10 uM incubated for 4 hrs by Western blot analysis. It counts as cell-based. A digest of the protocol:
as §1
Target sequence in this assay (P40763 2-770 limits assumed): as the sequence (P40763 2-770 limits assumed) above
Target sequence in this assay (Q96SW2 whole entry partner): as the sequence (Q96SW2 whole entry) above

Assay [8] shares this target. In words: Protac activity at CRBN/STAT3 in human MOLM16 cells assessed as degradation of STAT3 up to 10 uM incubated for 4 hrs by Western blot analysis. The assay is classed as cell-based. Summed up:
as §1
Target sequence in this assay (P40763 2-770 limits assumed): as the sequence (P40763 2-770 limits assumed) above
Target sequence in this assay (Q96SW2 whole entry partner): as the sequence (Q96SW2 whole entry) above

In assay [9] the target is T2, Signal transducer and activator of transcription 3 (Homo sapiens, UniProt P40763). In words: Binding affinity to recombinant human His/SUMO-tagged STAT3 (127 to 688 residues) expressed in Escherichia coli Rosetta (DE3) incubated for 1 hr by fluorescence polarization assay. A general note: Polarisation of emitted light reports the rotation of a fluorescent probe.
Assay [10] concerns the target T2, Signal transducer and activator of transcription 3. Kind of assay: Potency index, ratio of Ki of CJ-887 to Ki of compound for binding affinity to recombinant human His/SUMO-tagged STAT3 (127 to 688 residues) expressed in Escherichia coli Rosetta (DE3) incubated for 1 hr by fluorescence polarization assay.
The target of assay [11] is T3, Protein cereblon/Signal transducer and activator of transcription 5A (Homo sapiens) (UniProt P42229+Q96SW2). In words: Protac activity at CRBN/STAT5A in human MOLM16 cells assessed as degradation of STAT5A at 10 uM incubated for 4 hrs by Western blot analysis. It counts as cell-based. A digest of the protocol:
(§3)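 Molm-16 cells treated 4 h with test compound at 0.01–10 μM, or control compounds at 10 μM. Lysates separated by SDS–PAGE, transferred to PVDF, blocked 1 h in 5% blocker/TBST, probed for each STAT protein, and detected by chemiluminescence.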

The target of assay [12] is T1, Protein cereblon/Signal transducer and activator of transcription 3. Kind of assay: Protac activity at CRBN/STAT3 in human SUDHL1 cells assessed as degradation of phosphorylated STAT3 Y705 upto 10 uM incubated for 16 hrs by Western blot analysis. The assay is classed as cell-based.
Target sequence in this assay (P40763 2-770 limits assumed): as the sequence (P40763 2-770 limits assumed) above
Target sequence in this assay (Q96SW2 whole entry partner): as the sequence (Q96SW2 whole entry) above
Assay [13] has as its target T4, Protein cereblon/Signal transducer and activator of transcription 5B (Homo sapiens) (UniProt P51692+Q96SW2). In words: Protac activity at CRBN/STAT5B in human MOLM16 cells assessed as degradation of STAT5B at 10 uM incubated for 4 hrs by Western blot analysis. The assay is classed as cell-based. A digest of the protocol:
as §3

The target in assay [14] is T5, Protein cereblon/Signal transducer and activator of transcription 4 (Homo sapiens) (UniProt Q96SW2+Q14765). In words: Protac activity at CRBN/STAT4 in human SUDHL1 cells assessed as degradation of STAT4 at 10 uM incubated for 18 hrs by Western blot analysis. It counts as cell-based. A digest of the protocol:
(§4)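 SU-DHL-1 cells treated 18 h with test compound at 0.01–10 μM, or control compounds at 10 μM. Lysates separated by SDS–PAGE, transferred to PVDF, blocked 1 h in 5% blocker/TBST, probed for each STAT protein, and detected by chemiluminescence.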

Assay [15] concerns the target T6, Protein cereblon/Signal transducer and activator of transcription 1-alpha/beta (Homo sapiens) (UniProt P42224+Q96SW2). In words: Protac activity at CRBN/STAT1 in human MOLM16 cells assessed as degradation of STAT1 at 10 uM incubated for 4 hrs by Western blot analysis. It counts as cell-based. A digest of the protocol:
as §3

The target in assay [16] is T7, Protein cereblon/Signal transducer and activator of transcription 2 (Homo sapiens) (UniProt Q96SW2+P52630). In words: Protac activity at CRBN/STAT2 in human MOLM16 cells assessed as degradation of STAT2 at 10 uM incubated for 4 hrs by Western blot analysis. It counts as cell-based. A digest of the protocol: as §3
Assay [17] deals with T1, Protein cereblon/Signal transducer and activator of transcription 3. Kind of assay: Protac activity at CRBN/STAT3 in human MOLM16 cells assessed as degradation of STAT3 at 10 uM incubated for 4 hrs by Western blot analysis. The assay is classed as cell-based. Summed up:
as §3
Target sequence in this assay (P40763 2-770 limits assumed): as the sequence (P40763 2-770 limits assumed) above
Target sequence in this assay (Q96SW2 whole entry partner): as the sequence (Q96SW2 whole entry) above

Assay [18] concerns the target T8, Protein cereblon/Signal transducer and activator of transcription 6 (Homo sapiens) (UniProt P42226+Q96SW2). Kind of assay: Protac activity at CRBN/STAT6 in human SUDHL1 cells assessed as degradation of STAT6 at 10 uM incubated for 18 hrs by Western blot analysis. It counts as cell-based. Summed up: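 SU-DHL-1 cells exposed to compound over 0.01–10 μM, or controls at 10 μM, for 18 h. Lysates separated by SDS–PAGE and transferred to PVDF. Membranes blocked 1 h in 5% blocker/TBST, probed with primary then secondary antibodies, and developed by chemiluminescence for STAT1, STAT2, STAT4, STAT5A/B, STAT6 and STAT3.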

Assay [19] addresses T1, Protein cereblon/Signal transducer and activator of transcription 3. Kind of assay: Protac activity at CRBN/STAT3 in human SUDHL1 cells assessed as degradation of STAT3 upto 10 uM incubated for 16 hrs by Western blot analysis. It counts as cell-based.
For assay [20], the target named is T5, Protein cereblon/Signal transducer and activator of transcription 4 (Homo sapiens). Kind of assay: Protac activity at CRBN/STAT4 in human MOLM16 cells assessed as degradation of STAT4 at 10 uM incubated for 4 hrs by Western blot analysis. It counts as cell-based. A digest of the protocol:
as §3

Assay [21] addresses T1, Protein cereblon/Signal transducer and activator of transcription 3. In words: Protac activity at CRBN/STAT3 in human SUDHL1 cells assessed as degradation of STAT3 at 10 uM incubated for 18 hrs by Western blot analysis. It counts as cell-based. A digest of the protocol:
as §4

The target of assay [22] is T8, Protein cereblon/Signal transducer and activator of transcription 6 (Homo sapiens). In words: Protac activity at CRBN/STAT6 in human MOLM16 cells assessed as degradation of STAT6 at 10 uM incubated for 4 hrs by Western blot analysis. It counts as cell-based. A digest of the protocol:
as §3

For assay [23], the target named is T3, Protein cereblon/Signal transducer and activator of transcription 5A (Homo sapiens). Kind of assay: Protac activity at CRBN/STAT5A in human SUDHL1 cells assessed as degradation of STAT5A at 10 uM incubated for 18 hrs by Western blot analysis. It counts as cell-based. A digest of the protocol:
as §4

Assay [24] concerns the target T4, Protein cereblon/Signal transducer and activator of transcription 5B (Homo sapiens). In words: Protac activity at CRBN/STAT5B in human SUDHL1 cells assessed as degradation of STAT5B at 10 uM incubated for 18 hrs by Western blot analysis. It counts as cell-based. Summed up:
as §4

Assay [25] addresses T7, Protein cereblon/Signal transducer and activator of transcription 2 (Homo sapiens). In words: Protac activity at CRBN/STAT2 in human SUDHL1 cells assessed as degradation of STAT2 at 10 uM incubated for 18 hrs by Western blot analysis. It counts as cell-based. Summed up:
as §4

The target in assay [26] is T6, Protein cereblon/Signal transducer and activator of transcription 1-alpha/beta (Homo sapiens). Kind of assay: Protac activity at CRBN/STAT1 in human SUDHL1 cells assessed as degradation of STAT1 at 10 uM incubated for 18 hrs by Western blot analysis. It counts as cell-based. A digest of the protocol:
as §4

T4 sequence (P51692 whole entry, looked up): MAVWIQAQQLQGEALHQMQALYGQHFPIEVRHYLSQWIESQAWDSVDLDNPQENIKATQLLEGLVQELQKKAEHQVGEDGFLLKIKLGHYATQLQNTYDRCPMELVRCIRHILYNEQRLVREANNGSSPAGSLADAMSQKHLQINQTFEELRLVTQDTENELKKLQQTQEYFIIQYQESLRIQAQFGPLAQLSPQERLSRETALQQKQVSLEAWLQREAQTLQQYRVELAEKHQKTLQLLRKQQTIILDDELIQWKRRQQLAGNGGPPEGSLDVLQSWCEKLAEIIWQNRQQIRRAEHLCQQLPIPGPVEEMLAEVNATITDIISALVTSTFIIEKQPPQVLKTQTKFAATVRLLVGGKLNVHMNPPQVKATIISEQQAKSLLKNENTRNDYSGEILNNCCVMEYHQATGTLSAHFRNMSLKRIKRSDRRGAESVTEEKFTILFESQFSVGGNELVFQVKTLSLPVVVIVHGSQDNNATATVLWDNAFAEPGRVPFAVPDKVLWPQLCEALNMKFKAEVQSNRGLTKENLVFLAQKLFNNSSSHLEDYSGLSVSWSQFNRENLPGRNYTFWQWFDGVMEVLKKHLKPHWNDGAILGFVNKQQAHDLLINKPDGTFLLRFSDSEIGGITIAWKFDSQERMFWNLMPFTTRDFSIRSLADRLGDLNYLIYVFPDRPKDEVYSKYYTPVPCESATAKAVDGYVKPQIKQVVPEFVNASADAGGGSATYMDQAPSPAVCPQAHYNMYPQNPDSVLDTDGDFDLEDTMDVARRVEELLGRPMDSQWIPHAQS
T4 sequence (Q96SW2 whole entry, looked up): as the sequence (Q96SW2 whole entry) above
T2 sequence (P40763 whole entry, the tested form may be a part): as the sequence (P40763 whole entry) above
T7 sequence (P52630 whole entry, looked up): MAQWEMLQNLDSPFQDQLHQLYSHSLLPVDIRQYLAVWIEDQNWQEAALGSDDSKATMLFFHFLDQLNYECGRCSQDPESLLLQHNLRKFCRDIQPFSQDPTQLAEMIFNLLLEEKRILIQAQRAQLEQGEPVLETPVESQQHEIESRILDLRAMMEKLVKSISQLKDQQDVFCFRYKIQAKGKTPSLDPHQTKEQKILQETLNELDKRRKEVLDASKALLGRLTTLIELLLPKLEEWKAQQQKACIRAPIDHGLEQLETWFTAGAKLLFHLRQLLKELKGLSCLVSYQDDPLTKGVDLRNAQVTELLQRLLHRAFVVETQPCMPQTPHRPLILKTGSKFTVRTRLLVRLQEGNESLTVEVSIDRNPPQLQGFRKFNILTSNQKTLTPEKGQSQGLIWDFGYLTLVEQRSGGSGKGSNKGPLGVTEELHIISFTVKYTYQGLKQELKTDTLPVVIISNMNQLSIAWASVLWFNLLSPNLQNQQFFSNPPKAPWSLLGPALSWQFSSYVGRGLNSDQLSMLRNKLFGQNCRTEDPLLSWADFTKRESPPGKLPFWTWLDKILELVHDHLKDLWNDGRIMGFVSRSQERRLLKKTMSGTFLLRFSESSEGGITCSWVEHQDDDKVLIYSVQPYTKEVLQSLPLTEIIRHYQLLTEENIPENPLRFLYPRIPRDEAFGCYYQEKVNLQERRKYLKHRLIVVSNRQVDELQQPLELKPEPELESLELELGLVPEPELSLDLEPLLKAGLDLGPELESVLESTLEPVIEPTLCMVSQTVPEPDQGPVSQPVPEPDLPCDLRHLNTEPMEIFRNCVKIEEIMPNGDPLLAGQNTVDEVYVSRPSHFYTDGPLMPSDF
T7 sequence (Q96SW2 whole entry, looked up): as the sequence (Q96SW2 whole entry) above

As for `NC(=O)CC[C@H](NC(=O)[C@@H]1CC[C@@H]2CCN(C(=O)CCCCCC#Cc3cccc4c3C(=O)N(C3CCC(=O)NC3=O)C4=O)C[C@H](NC(=O)c3cc4cc(C(F)(F)P(=O)(O)O)ccc4[nH]3)C(=O)N21)C(=O)NC(c1ccccc1)c1ccccc1` (some centres undefined), the DC50 in [1] is 3.54 µM; in assay [3], above 10 µM. Also, the pIC50 in assay [2] was 6.24; in [5] it was below 5.00. The result in assay [4] and in assay [6] was inactive.
As for `NC(=O)CC[C@H](NC(=O)[C@@H]1CC[C@@H]2CCN(C(=O)CCCCCC#Cc3cccc4c3CN(C3CCC(=O)NC3=O)C4=O)C[C@H](NC(=O)c3cc4cc(OP(=O)(O)O)ccc4[nH]3)C(=O)N21)C(=O)NC(c1ccccc1)c1ccccc1` (some centres undefined), the DC50 in assay [1] is above 10 µM. Besides, in assay [2], the pIC50 was below 5.70. Moreover, the result in assay [7] and in assay [8] was inactive.
`NC(=O)CC[C@H](NC(=O)[C@@H]1CC[C@@H]2CCCC[C@H](NC(=O)c3cc4cc(C(F)(F)P(=O)(O)O)ccc4[nH]3)C(=O)N21)C(=O)NCc1ccccc1`: the pKi in assay [9] was 8.15. Further, the Ratio Ki in assay [10] came out at 7.
As for `CN1C(=O)CCC(N2Cc3c(C#CCCCCCC(=O)N4CC[C@H]5CC[C@@H](C(=O)N[C@@H](CCC(N)=O)C(=O)NC(c6ccccc6)c6ccccc6)N5C(=O)[C@@H](NC(=O)c5cc6cc(C(F)(F)P(=O)(O)O)ccc6[nH]5)C4)cccc3C2=O)C1=O` (some centres undefined), the DC50 in [1] and in assay [3] was above 10 µM throughout. Moreover, the outcome in assay [11], in assay [12], in assay [13], in assay [14], in assay [15] and in [16] was inactive. For the same compound, the outcome in assay [17], in [18], in assay [19], in [20], in assay [21] and in [22] was inactive. The result in [23], in assay [24], in assay [25] and in assay [26] was inactive. The pIC50 in [2] was 5.28; in assay [5], below 5.00. The Activity in assay [8] is 0%.
Regarding `C/C(=C\C(=O)N[C@H]1CN(C(=O)CCCCCC#Cc2cccc3c2CN(C2CCC(=O)NC2=O)C3=O)CC[C@H]2CC[C@@H](C(=O)N[C@@H](CCC(N)=O)C(=O)NC(c3ccccc3)c3ccccc3)N2C1=O)c1ccc(C(F)(F)P(=O)(O)O)cc1` (some centres undefined), the DC50 in [1] is 4.45 µM; in assay [3], above 10 µM. Further, the pIC50 in assay [2] is 5.90; in assay [5] it was below 5.00. Moreover, the outcome in assay [4] and in assay [6] was inactive.
